{
  "source": "ChEMBL document CHEMBL3588826",
  "about": "“Chimeric derivatives of functionalized amino acids and α-aminoamides: compounds with anticonvulsant activity in seizure models and inhibitory actions on central, peripheral, and cardiac isoforms of voltage-gated sodium channels” (Bioorg Med Chem, 2015)",
  "key": {"Rattus norvegicus [1]": {"system": "Rattus norvegicus", "assay": "Toxicity in po dosed Sprague-Dawley rat assessed as changes in clinical chemistry parameters administered via gavage", "type": "organism-based", "settings": "in vivo", "in_short": "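Non-GLP 7-day repeated-dose study in female Sprague-Dawley rats given oral gavage at 20, 60 and 180 mg/kg/day. Endpoints were weight bearing, gait coordination, respiratory rate, relative organ weights, clinical chemistry and gross pathology, with NOAEL determined.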"}, "Rattus norvegicus [2]": {"organism": "Rattus norvegicus", "assay": "Effect on steady state fast-inactivation of voltage-gated sodium channel in rat embryonic cortical neurons at 10 uM by whole cell patch-clamp electrophysiology", "in_short": "(§1)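 Rat embryonic day 19 cortical neurons, cultured 7–10 days, were whole-cell voltage-clamped at room temperature with 1–2 MΩ electrodes, with compound at 10 μM and 0.1% DMSO as control. Fast inactivation: 500 ms prepulses, then a test pulse. Activation: conductance G = I/(Vm − Vrev). V1/2 and k came from Boltzmann fits to individual cells, averaged (mean ± SEM), 5–7 cells per condition.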"}, "CAD": {"system": "CAD", "assay": "Frequency-dependent inhibition of voltage-gated sodium channel in mouse CAD cells assessed as decrease in current amplitude at 30 uM by whole cell patch-clamp electrophysiology", "type": "cell-based", "in_short": "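CAD cells, whole-cell voltage clamp at room temperature, with compound at 1, 10 or 30 μM against 0.1% DMSO. Thirty identical test pulses were given at 10 Hz. Current was normalized as peak at pulse N over pulse 1, and the maximal decrement was read at the end of the train. One-way ANOVA with Dunnett's test; 4–10 cells per condition.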"}, "[3]": {"target": "Sodium channel protein type 9 subunit alpha (Homo sapiens) (UniProt Q15858)", "sequence (Q15858 whole entry, looked up)": "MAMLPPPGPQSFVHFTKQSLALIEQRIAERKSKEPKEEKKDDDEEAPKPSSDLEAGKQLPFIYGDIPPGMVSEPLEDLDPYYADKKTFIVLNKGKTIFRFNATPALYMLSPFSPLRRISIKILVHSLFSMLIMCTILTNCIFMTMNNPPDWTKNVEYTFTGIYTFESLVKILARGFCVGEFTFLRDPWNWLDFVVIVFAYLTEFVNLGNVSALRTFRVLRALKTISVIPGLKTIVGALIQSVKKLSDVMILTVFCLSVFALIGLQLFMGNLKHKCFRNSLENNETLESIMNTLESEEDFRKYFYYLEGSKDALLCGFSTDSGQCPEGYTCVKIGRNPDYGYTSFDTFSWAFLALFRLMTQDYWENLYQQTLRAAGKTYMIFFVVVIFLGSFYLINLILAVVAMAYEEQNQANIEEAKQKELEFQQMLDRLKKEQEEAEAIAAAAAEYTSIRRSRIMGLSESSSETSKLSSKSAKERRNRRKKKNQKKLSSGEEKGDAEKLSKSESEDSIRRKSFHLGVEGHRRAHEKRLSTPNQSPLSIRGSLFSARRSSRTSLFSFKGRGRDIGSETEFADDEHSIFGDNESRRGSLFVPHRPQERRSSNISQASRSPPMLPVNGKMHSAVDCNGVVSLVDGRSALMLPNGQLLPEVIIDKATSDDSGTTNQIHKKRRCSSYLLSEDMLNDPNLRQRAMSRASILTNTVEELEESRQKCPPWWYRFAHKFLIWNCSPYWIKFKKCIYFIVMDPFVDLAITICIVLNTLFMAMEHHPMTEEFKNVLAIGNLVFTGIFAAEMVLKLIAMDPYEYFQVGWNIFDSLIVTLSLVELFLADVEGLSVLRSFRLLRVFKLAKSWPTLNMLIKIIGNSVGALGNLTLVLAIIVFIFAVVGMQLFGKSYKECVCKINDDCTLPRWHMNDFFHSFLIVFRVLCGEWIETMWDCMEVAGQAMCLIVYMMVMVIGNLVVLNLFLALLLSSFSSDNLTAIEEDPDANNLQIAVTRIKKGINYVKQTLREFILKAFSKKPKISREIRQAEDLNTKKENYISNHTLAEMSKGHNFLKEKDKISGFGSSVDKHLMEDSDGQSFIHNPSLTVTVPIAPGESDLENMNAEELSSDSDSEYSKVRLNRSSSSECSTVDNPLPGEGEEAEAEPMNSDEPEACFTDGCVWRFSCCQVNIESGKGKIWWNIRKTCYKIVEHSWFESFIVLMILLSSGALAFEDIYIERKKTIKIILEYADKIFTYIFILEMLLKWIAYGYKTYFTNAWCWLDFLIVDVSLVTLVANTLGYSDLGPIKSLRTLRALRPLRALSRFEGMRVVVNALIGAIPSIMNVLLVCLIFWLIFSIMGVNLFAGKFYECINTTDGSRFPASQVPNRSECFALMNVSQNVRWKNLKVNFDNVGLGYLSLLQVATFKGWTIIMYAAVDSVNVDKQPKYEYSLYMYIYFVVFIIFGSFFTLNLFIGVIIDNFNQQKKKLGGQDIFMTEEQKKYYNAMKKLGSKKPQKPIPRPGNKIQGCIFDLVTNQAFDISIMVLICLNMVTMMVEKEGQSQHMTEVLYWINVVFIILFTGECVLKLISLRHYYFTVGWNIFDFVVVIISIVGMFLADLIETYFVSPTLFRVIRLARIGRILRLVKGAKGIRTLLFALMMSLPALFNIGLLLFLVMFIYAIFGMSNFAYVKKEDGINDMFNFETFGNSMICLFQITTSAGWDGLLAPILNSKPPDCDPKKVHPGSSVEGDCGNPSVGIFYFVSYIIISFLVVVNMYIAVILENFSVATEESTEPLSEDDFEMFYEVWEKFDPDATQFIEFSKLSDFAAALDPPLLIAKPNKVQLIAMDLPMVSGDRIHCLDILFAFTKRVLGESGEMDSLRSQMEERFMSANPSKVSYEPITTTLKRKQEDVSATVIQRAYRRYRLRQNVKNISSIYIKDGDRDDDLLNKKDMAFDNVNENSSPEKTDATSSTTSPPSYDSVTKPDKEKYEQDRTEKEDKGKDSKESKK", "assay": "Inhibition of human Nav1.7 expressed in HEK293 cells assessed as half-maximal voltage for steady state activation at 10 uM by whole cell patch-clamp electrophysiology (reference value: -27.13 +/-4.01 mV)", "type": "cell-based"}, "[4]": {"target": "Sodium channel protein type 9 subunit alpha (Homo sapiens) (UniProt Q15858)", "assay": "Inhibition of human Nav1.7 expressed in HEK293 cells assessed as transition of channels to slow-inactivated state at 10 uM measured at -50 mV by whole cell patch-clamp electrophysiology", "type": "cell-based", "in_short": "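HEK293 cells stably expressing hNav1.1, rNav1.3, hNav1.7 or hNav1.5 were grown in DMEM with 10% FBS. Recordings were whole-cell voltage clamp at room temperature, with 10 μM compound versus 0.1% DMSO. Slow inactivation at −50 mV was calculated as 1 minus normalized peak INa. Nav1.5 used hyperpolarized protocols. Data are from 5–6 cells.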"}, "Rattus norvegicus [5]": {"organism": "Rattus norvegicus", "assay": "Effect on steady state activation of voltage-gated sodium channel in rat embryonic cortical neurons at 10 uM by whole cell patch-clamp electrophysiology", "in_short": "as §1"}, "[6]": {"target": "Sodium channel protein type 9 subunit alpha (Homo sapiens) (UniProt Q15858)", "assay": "Inhibition of human Nav1.7 expressed in HEK293 cells assessed as half-maximal voltage for steady state fast-inactivation at 10 uM by whole cell patch-clamp electrophysiology (reference value: -61.11 +/-3.02 mV)", "type": "cell-based"}, "Rattus norvegicus [7]": {"organism": "Rattus norvegicus", "assay": "Frequency-dependent inhibition of voltage-gated sodium channel in rat embryonic cortical neurons assessed as current amplitude at 10 uM measured at holding potential of -80 mV by whole cell patch-clamp electrophysiology", "in_short": "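E19 rat cortical neurons cultured 7–10 days were recorded by whole-cell voltage clamp at room temperature. Compound was at 10 μM versus 0.1% DMSO. A pulse train was applied, and available current was taken as peak current at pulse N divided by peak at pulse 1.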"}, "Cytochrome P450 3A5": {"target": "Cytochrome P450 3A5 (Homo sapiens, UniProt P20815)", "sequence (P20815 whole entry)": "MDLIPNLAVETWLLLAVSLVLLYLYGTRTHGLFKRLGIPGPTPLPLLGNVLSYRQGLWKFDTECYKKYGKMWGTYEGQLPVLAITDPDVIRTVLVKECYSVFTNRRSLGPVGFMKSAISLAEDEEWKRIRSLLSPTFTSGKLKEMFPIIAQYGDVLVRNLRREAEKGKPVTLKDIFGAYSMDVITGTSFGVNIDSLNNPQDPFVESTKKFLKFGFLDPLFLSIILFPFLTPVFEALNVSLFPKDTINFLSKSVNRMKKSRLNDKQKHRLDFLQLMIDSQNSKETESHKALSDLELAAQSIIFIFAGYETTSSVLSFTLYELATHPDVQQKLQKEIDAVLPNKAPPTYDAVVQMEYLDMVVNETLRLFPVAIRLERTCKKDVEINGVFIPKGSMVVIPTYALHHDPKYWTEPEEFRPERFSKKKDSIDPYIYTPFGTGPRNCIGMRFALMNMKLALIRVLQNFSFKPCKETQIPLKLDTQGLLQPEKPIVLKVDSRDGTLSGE", "assay": "Inhibition of human CYP3A5 at 10 uM", "type": "ADME", "in_short": "(§2)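 Test compound at 10 μM against a human CYP450 panel (CYP1A2, 2B6, 2C8, 2C9, 2C19, 2D6, 3A4/5). Direct inhibition was measured, and time-dependent inhibition was measured after a 30-min preincubation.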"}, "[8]": {"assay": "Neurotoxicity in ip dosed albino Carworth Farms No. 1 mouse measured at 0.25 hrs by rotarod test", "type": "toxicity, organism-based", "settings": "in vivo"}, "Rattus norvegicus [9]": {"system": "Rattus norvegicus", "assay": "Toxicity in po dosed Sprague-Dawley rat assessed as changes in body weight administered via gavage", "type": "organism-based", "settings": "in vivo"}, "Mus musculus": {"system": "Mus musculus", "assay": "Anticonvulsant activity in ip dosed albino Carworth Farms No. 1 mouse measured at 0.25 hrs by 6Hz (32 mA) psychomotor seizure test", "type": "functional", "settings": "Carworth Farms No. 1, ip", "in_short": "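Screened under the NIH anticonvulsant program in male albino Carworth Farms No. 1 mice (ip) and male albino Sprague-Dawley rats (ip or oral). Protection tested by maximal electroshock or 6 Hz (32 mA) psychomotor stimulation.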"}, "[10]": {"assay": "Half life in Sprague-Dawley rat at 5 mg/kg, iv", "type": "ADME, organism-based", "settings": "in vivo", "in_short": "(§3)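 Pharmacokinetics in Sprague-Dawley rats given a single iv dose of 5 mg/kg or an oral dose of 20 mg/kg.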"}, "[11]": {"target": "Sodium channel protein type 3 subunit alpha (Rattus norvegicus) (UniProt P08104)", "sequence (P08104 whole entry)": "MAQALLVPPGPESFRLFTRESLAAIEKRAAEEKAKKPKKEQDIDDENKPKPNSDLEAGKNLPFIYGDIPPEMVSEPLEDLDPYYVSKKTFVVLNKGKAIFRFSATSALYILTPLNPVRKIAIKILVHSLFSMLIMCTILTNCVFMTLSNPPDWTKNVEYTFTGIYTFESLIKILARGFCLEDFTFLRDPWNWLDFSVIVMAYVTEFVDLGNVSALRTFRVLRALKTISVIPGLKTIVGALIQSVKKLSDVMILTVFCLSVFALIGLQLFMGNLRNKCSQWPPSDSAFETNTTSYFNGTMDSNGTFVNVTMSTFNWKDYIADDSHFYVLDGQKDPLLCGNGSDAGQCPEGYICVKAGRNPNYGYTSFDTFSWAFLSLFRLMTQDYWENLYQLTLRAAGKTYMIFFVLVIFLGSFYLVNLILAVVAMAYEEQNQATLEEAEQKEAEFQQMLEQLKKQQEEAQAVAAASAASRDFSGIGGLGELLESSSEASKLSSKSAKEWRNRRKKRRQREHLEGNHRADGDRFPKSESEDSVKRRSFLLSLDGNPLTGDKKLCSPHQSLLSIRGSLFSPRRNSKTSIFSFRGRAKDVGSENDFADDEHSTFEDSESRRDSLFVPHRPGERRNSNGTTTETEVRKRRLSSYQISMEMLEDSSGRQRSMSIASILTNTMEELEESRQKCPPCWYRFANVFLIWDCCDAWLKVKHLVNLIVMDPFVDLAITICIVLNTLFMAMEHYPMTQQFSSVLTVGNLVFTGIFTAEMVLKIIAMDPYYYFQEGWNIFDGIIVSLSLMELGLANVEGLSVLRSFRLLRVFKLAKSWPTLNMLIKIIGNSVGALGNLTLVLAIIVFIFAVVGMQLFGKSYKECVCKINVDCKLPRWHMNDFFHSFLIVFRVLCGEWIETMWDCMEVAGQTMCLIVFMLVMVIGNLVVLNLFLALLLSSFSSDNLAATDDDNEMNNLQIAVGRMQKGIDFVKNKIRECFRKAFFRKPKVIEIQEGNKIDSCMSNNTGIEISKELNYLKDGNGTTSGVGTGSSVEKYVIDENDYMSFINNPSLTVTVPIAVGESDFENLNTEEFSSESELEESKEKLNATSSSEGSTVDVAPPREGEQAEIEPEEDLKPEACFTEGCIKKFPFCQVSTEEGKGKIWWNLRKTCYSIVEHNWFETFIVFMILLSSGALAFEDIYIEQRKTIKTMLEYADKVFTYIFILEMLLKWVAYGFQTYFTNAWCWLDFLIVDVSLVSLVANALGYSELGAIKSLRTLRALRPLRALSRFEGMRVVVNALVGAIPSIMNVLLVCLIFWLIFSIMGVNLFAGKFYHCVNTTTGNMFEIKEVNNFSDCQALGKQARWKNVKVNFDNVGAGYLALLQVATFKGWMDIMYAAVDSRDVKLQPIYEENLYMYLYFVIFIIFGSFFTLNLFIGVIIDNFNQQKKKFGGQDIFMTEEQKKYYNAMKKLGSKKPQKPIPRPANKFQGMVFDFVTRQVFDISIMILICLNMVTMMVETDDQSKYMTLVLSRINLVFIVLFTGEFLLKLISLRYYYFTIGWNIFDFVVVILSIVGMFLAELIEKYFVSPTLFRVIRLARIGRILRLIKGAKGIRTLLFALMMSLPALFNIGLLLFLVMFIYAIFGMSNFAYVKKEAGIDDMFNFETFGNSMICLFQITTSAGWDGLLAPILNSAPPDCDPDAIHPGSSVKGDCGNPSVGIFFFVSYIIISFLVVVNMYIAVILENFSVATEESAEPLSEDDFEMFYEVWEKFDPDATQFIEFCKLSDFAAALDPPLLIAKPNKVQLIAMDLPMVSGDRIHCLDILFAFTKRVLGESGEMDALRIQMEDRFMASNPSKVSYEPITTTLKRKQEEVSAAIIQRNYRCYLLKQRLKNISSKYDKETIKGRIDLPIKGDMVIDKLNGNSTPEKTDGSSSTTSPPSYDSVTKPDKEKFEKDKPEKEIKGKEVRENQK", "assay": "Frequency-dependent inhibition of rat Nav1.3 expressed in HEK293 cells assessed as current amplitude at 10 uM by whole cell patch-clamp electrophysiology", "type": "cell-based", "in_short": "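Stable HEK293 lines expressing hNav1.1, rNav1.3, hNav1.7 or hNav1.5 were recorded by whole-cell voltage clamp at room temperature, with 10 μM compound versus 0.1% DMSO. A 30-pulse train was applied, and the read-out was the fraction of current remaining at the last pulse normalized to the first. Nav1.5 used hyperpolarized protocols.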"}, "Rattus norvegicus [12]": {"system": "Rattus norvegicus", "assay": "Bioavailability in Sprague-Dawley rat at 5 mg/kg, iv and 20 mg/kg, po", "type": "ADME, organism-based", "settings": "in vivo", "in_short": "as §3"}, "Cytochrome P450 3A4": {"target": "Cytochrome P450 3A4 (Homo sapiens, UniProt P08684)", "sequence (P08684 whole entry)": "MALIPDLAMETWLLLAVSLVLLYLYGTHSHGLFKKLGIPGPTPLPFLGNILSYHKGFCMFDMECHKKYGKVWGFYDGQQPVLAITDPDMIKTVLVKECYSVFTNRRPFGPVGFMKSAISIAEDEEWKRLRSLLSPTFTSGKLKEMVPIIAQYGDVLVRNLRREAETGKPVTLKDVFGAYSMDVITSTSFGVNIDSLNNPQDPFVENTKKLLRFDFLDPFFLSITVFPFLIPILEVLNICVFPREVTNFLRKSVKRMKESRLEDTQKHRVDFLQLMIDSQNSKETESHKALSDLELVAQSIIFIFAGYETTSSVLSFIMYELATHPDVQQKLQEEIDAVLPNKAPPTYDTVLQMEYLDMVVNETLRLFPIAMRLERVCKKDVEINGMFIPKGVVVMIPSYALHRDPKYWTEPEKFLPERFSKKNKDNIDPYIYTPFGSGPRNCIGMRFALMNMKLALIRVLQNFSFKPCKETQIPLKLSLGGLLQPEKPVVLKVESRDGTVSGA", "assay": "Inhibition of human CYP3A4 at 10 uM", "type": "ADME", "in_short": "as §2"}, "[13]": {"assay": "Protective index, ratio of TD50 for behavioural toxicity in ip dosed albino Sprague-Dawley rat to ED50 for anticonvulsant activity in ip dosed MES albino Sprague-Dawley rat model", "type": "organism-based", "settings": "in vivo, read-out: Ratio TD50/ED50", "in_short": "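Male albino Sprague-Dawley rats were dosed ip or orally. […] Protective index = TD50/ED50, the ED50 taken from maximal electroshock by the same route.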"}, "CYP2C8": {"target": "T1, CYP2C8 (Homo sapiens, UniProt P10632)", "T1 sequence (P10632 whole entry)": "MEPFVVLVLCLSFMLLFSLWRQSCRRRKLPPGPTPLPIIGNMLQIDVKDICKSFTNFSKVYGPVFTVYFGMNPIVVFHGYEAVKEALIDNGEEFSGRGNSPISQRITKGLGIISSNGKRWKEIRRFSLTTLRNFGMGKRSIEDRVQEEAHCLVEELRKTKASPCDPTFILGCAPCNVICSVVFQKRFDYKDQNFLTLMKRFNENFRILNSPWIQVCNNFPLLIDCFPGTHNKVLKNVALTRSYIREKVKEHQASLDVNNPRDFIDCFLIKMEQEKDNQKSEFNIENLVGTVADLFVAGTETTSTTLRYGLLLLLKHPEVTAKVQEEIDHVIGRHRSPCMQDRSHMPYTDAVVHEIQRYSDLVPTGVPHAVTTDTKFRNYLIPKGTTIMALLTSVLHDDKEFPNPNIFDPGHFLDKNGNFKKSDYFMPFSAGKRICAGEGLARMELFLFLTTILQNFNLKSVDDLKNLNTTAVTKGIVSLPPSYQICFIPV", "assay": "Time-dependent inhibition of human CYP2C8 measured after 30 mins preincubation period", "type": "ADME", "in_short": "as §2"}},
  "note": "Activity calls are given as the source filed them. The calls are words filed in the database; no cut-off is given here.",
  "data": [
    {"smiles": "COC[C@@H](NC(C)=O)C(=O)NCc1ccc(Oc2cccc(OC(F)(F)F)c2)cc1", "values": [
      {"measurement": "Activity", "setting": "Rattus norvegicus [1]", "result": "Toxic"},
      {"measurement": "Activity", "setting": "Rattus norvegicus [2]", "result": "inactive"},
      {"measurement": "inhibition", "setting": "CAD", "result": 44, "unit": "%"},
      {"measurement": "V1/2", "setting": "[3]", "result": -25, "unit": "mV"},
      {"measurement": "inhibition", "setting": "[4]", "result": "Active"},
      {"measurement": "Activity", "setting": "Rattus norvegicus [5]", "result": "inactive"},
      {"measurement": "V1/2", "setting": "[6]", "result": -81.3, "unit": "mV"},
      {"measurement": "inhibition", "setting": "Rattus norvegicus [7]", "result": "inactive"},
      {"measurement": "inhibition (INH)", "setting": "Cytochrome P450 3A5", "result": "Not Active"},
      {"measurement": "TD50 at 0.25 h", "setting": "[8]", "result": 40, "unit": "mg/kg"},
      {"measurement": "Activity", "setting": "Rattus norvegicus [9]", "result": "Toxic"},
      {"measurement": "ED50", "setting": "Mus musculus", "result": 15, "unit": "mg/kg"},
      {"measurement": "half-life", "setting": "[10]", "result": 1.75, "unit": "h"},
      {"measurement": "inhibition", "setting": "[11]", "result": "inactive"},
      {"measurement": "F", "setting": "Rattus norvegicus [12]", "result": 92, "unit": "%"},
      {"measurement": "inhibition (INH)", "setting": "Cytochrome P450 3A4", "result": "Not Active"},
      {"measurement": "selectivity ratio", "setting": "[13]", "result": 9.5},
      {"measurement": "inhibition at 0.5 h", "setting": "CYP2C8", "result": 16, "unit": "%"}
    ]}
  ]
}
